Assay results reported in ChEMBL document CHEMBL4270530, “Surmounting the resistance against EGFR inhibitors through the development of thieno[2,3-d]pyrimidine-based dual EGFR/HER2 inhibitors” (Eur J Med Chem, 2018).
pIC50: −log10 of the molar value.

Assays:
[1] = system: HCT-15; test: Growth inhibition of human HCT15 cells assessed as cell growth at 10 uM incubated for 48 hrs by sulforhodamine B assay relative to control; type: functional; conditions: HCT-15, 48 h, read-out: Activity
Outline: (§1)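 NCI-60 one-dose screen run by the NCI Developmental Therapeutics Program at a single 10 µM concentration; growth percent read from the one-dose mean graph.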

[2] = system: SNB-75; test: Growth inhibition of human SNB75 cells assessed as cell growth at 10 uM incubated for 48 hrs by sulforhodamine B assay relative to control; type: functional; conditions: SNB-75, 48 h, read-out: Activity
Outline: (§2)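 NCI-60 single-dose screen at 10 µM run by the NCI Developmental Therapeutics Program; growth percent read from the one-dose mean graph, with percent inhibition approximated from those growth-percent values.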

[3] = system: SK-MEL-2; test: Growth inhibition of human SK-MEL-2 cells assessed as cell growth at 10 uM incubated for 48 hrs by sulforhodamine B assay relative to control; type: functional; conditions: SK-MEL-2, 48 h, read-out: Activity; outline: as §1
[4] = system: MDA-MB-361; test: Cytotoxicity against human MDA-MB-361 cells over expressing HER2 assessed as reduction in cell viability after 72 hrs by sulforhodamine B assay; type: functional, cell-based; conditions: MDA-MB-361, 72 h
Outline: (§3)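 Cells seeded and grown 24 h, then exposed to 0.1% DMSO vehicle or 0.3125-20 μM compound for 72 h. Fixed with ice-cold 50% TCA (1 h, 4 °C), stained with 0.4% SRB 30 min at room temperature, dye solubilized in 10 mM tris base pH 10.5, OD read at 560 nm. Survival fraction = OD treated/OD vehicle; IC50 from triplicates of at least two independent experiments, mean ± SD.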

[5] = system: DU-145; test: Growth inhibition of human DU145 cells assessed as cell growth at 10 uM incubated for 48 hrs by sulforhodamine B assay relative to control; type: functional; conditions: DU-145, 48 h, read-out: Activity; outline: as §1
[6] = system: NCI-H23; test: Growth inhibition of human NCI-H23 cells assessed as cell growth at 10 uM incubated for 48 hrs by sulforhodamine B assay relative to control; type: functional; conditions: NCI-H23, 48 h, read-out: Activity; outline: as §1
[7] = system: OVCAR-3; test: Growth inhibition of human OVCAR3 cells assessed as cell growth at 10 uM incubated for 48 hrs by sulforhodamine B assay relative to control; type: functional; conditions: OVCAR-3, 48 h, read-out: Activity; outline: as §1
[8] = system: MCF7; test: Growth inhibition of human MCF7 cells assessed as cell growth at 10 uM incubated for 48 hrs by sulforhodamine B assay relative to control; type: functional; conditions: MCF7, 48 h, read-out: Activity; outline: as §1
[9] = system: HT-29; test: Growth inhibition of human HT-29 cells assessed as cell growth at 10 uM incubated for 48 hrs by sulforhodamine B assay relative to control; type: functional; conditions: HT-29, 48 h, read-out: Activity; outline: as §1
[10] = system: NCI/ADR-RES; test: Growth inhibition of human NCI/ADR-RES cells assessed as cell growth at 10 uM incubated for 48 hrs by sulforhodamine B assay relative to control; type: functional; conditions: read-out: Activity; outline: as §1
[11] = system: T47D; test: Growth inhibition of human T47D cells assessed as cell growth at 10 uM incubated for 48 hrs by sulforhodamine B assay relative to control; type: functional; conditions: read-out: Activity; outline: as §2
[12] = system: UO-31; test: Growth inhibition of human UO31 cells assessed as cell growth at 10 uM incubated for 48 hrs by sulforhodamine B assay relative to control; type: functional; conditions: UO-31, 48 h, read-out: Activity; outline: as §2
[13] = system: MDA-MB-435; test: Growth inhibition of human MDA-MB-435 cells assessed as cell growth at 10 uM incubated for 48 hrs by sulforhodamine B assay relative to control; type: functional; conditions: MDA-MB-435, 48 h, read-out: Activity; outline: as §1
[14] = system: MDA-MB-468; test: Growth inhibition of human MDA-MB-468 cells at 10 uM incubated for 48 hrs by sulforhodamine B assay relative to control; type: functional; conditions: MDA-MB-468, 48 h, read-out: GI; outline: as §1
[15] = system: A498; test: Growth inhibition of human A498 cells assessed as cell growth at 10 uM incubated for 48 hrs by sulforhodamine B assay relative to control; type: functional; conditions: A498, 48 h, read-out: Activity; outline: as §1
[16] = system: TK-10; test: Growth inhibition of human TK10 cells at 10 uM incubated for 48 hrs by sulforhodamine B assay relative to control; type: functional; conditions: TK-10, 48 h, read-out: GI; outline: as §2
[17] = system: U-251; test: Growth inhibition of human U251 cells assessed as cell growth at 10 uM incubated for 48 hrs by sulforhodamine B assay relative to control; type: functional; conditions: U-251, 48 h, read-out: Activity; outline: as §2
[18] = system: SK-MEL-28; test: Growth inhibition of human SK-MEL-28 cells assessed as cell growth at 10 uM incubated for 48 hrs by sulforhodamine B assay relative to control; type: functional; conditions: SK-MEL-28, 48 h, read-out: Activity; outline: as §1
[19] = system: M14; test: Growth inhibition of human M14 cells assessed as cell growth at 10 uM incubated for 48 hrs by sulforhodamine B assay relative to control; type: functional; conditions: M14, 48 h, read-out: Activity; outline: as §1
[20] = system: A-431; test: Cytotoxicity against human A431 cells over expressing EGFR assessed as reduction in cell viability after 72 hrs by sulforhodamine B assay; type: functional, cell-based; conditions: A-431, 72 h; outline: as §3
[21] = system: BT-549; test: Growth inhibition of human BT549 cells assessed as cell growth at 10 uM incubated for 48 hrs by sulforhodamine B assay relative to control; type: functional; conditions: BT-549, 48 h, read-out: Activity; outline: as §1
[22] = system: NCI-H226; test: Growth inhibition of human NCI-H226 cells assessed as cell growth at 10 uM incubated for 48 hrs by sulforhodamine B assay relative to control; type: functional; conditions: NCI-H226, 48 h, read-out: Activity; outline: as §1
[23] = system: UACC-62; test: Growth inhibition of human UACC62 cells assessed as cell growth at 10 uM incubated for 48 hrs by sulforhodamine B assay relative to control; type: functional; conditions: UACC-62, 48 h, read-out: Activity; outline: as §2
[24] = system: NCI-H322M; test: Growth inhibition of human NCI-H322M cells at 10 uM incubated for 48 hrs by sulforhodamine B assay relative to control; type: functional; conditions: read-out: GI; outline: as §1
[25] = system: PC-3; test: Growth inhibition of human PC3 cells assessed as cell growth at 10 uM incubated for 48 hrs by sulforhodamine B assay relative to control; type: functional; conditions: PC-3, 48 h, read-out: Activity; outline: as §1
[26] = system: MOLT-4; test: Growth inhibition of human MOLT4 cells assessed as cell growth at 10 uM incubated for 48 hrs by sulforhodamine B assay relative to control; type: functional; conditions: MOLT-4, 48 h, read-out: Activity; outline: as §1
[27] = system: 786-0; test: Growth inhibition of human 786-0 cells assessed as cell growth at 10 uM incubated for 48 hrs by sulforhodamine B assay relative to control; type: functional; conditions: 786-0, 48 h, read-out: Activity; outline: as §1
[28] = system: Malme-3M; test: Growth inhibition of human MALME-3M cells assessed as cell growth at 10 uM incubated for 48 hrs by sulforhodamine B assay relative to control; type: functional; conditions: read-out: Activity; outline: as §1
[29] = system: ACHN; test: Growth inhibition of human ACHN cells at 10 uM incubated for 48 hrs by sulforhodamine B assay relative to control; type: functional; conditions: read-out: GI; outline: as §1
[30] = system: NCI-H522; test: Growth inhibition of human NCI-H522 cells assessed as cell growth at 10 uM incubated for 48 hrs by sulforhodamine B assay relative to control; type: functional; conditions: NCI-H522, 48 h, read-out: Activity; outline: as §1

With `Nc1ccc(-c2cc3c(Nc4ccc(OCc5cccc(F)c5)c(Cl)c4)ncnc3s2)cc1` the growth at 10 µM [1] was 32.9%, the growth at 10 µM [2] was 87.2% and the growth at 10 µM [3] was 25.4%. The pIC50 [4] was 5.24, the growth at 10 µM [5] was 36.9% and the growth at 10 µM [6] was 68.6%. For the same molecule, the growth at 10 µM [7] was 46.6%, the growth at 10 µM [8] was 26.2% and the growth at 10 µM [9] was 84.5%. For the same molecule, the growth at 10 µM [10] was 50.4%, the growth at 10 µM [11] was 15.4% and the growth at 10 µM [12] was 19.6%. It also gave a growth at 10 µM [13] of 43.8%, an inhibition of growth at 10 µM [14] of 85% and a growth at 10 µM [15] of 39.3%. For the same molecule, the inhibition of growth at 10 µM [16] was 70%, the growth at 10 µM [17] was 57% and the growth at 10 µM [18] was 39.2%. It also gave a growth at 10 µM [19] of 51.9%, a pIC50 [20] of 5.01 and a growth at 10 µM [21] of 61.2%. The growth at 10 µM [22] was 53.5%, the growth at 10 µM [23] was 55.7% and the inhibition of growth at 10 µM [24] was 75%. The growth at 10 µM [25] was 29.6%, the growth at 10 µM [26] was 30% and the growth at 10 µM [27] was 37.2%. The growth at 10 µM [28] was 42.1%, the inhibition of growth at 10 µM [29] was 70% and the growth at 10 µM [30] was 13.1%.
Work on `O=[N+]([O-])c1ccc(-c2cc3c(Nc4ccc(OCc5cccc(F)c5)c(Cl)c4)ncnc3s2)cc1` yielded a growth at 10 µM [1] of 63.4%, a growth at 10 µM [2] of 98.5% and a growth at 10 µM [3] of 86.2%. For the same molecule, the pIC50 [4] was 5.12, the growth at 10 µM [5] was 82.1% and the growth at 10 µM [6] was 73.1%. For the same molecule, the growth at 10 µM [7] was 34.5%, the growth at 10 µM [8] was 78.9% and the growth at 10 µM [9] was 66.9%. For the same molecule, the growth at 10 µM [10] was 80.5%, the growth at 10 µM [11] was 76.6% and the growth at 10 µM [12] was 59.2%. The growth at 10 µM [13] was 91.9%, the inhibition of growth at 10 µM [14] was 40% and the growth at 10 µM [15] was 84.8%. It also gave an inhibition of growth at 10 µM [16] of 30%, a growth at 10 µM [17] of 55.1% and a growth at 10 µM [18] of 110%. The growth at 10 µM [19] was 77.2%, the pIC50 [20] was 4.96 and the growth at 10 µM [21] was 103%. It also gave a growth at 10 µM [22] of 86.4%, a growth at 10 µM [23] of 79.1% and an inhibition of growth at 10 µM [24] of 15%. The growth at 10 µM [25] was 54.1%, the growth at 10 µM [26] was 65.7% and the growth at 10 µM [27] was 95.4%. It also gave a growth at 10 µM [28] of 94.4%, an inhibition of growth at 10 µM [29] of 23% and a growth at 10 µM [30] of 68.3%.
